NR2E3 ag-1: inhibitors of NR2E3-RetCOR corepressor binding, primary screen, NR2E3 agonist project, biochemical, TR-FRET, GST-NR2E3, biotin-RetCOR. 1536-well. 320,000 compounds, 0.12% hits. Photoreceptor-specific nuclear receptor (Homo sapiens), Q9Y5X4. AID 2300, 2010. inhibition of corepressor binding, % at 4.78 µM;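 active means percent inhibition above the cutoff of mean plus 3 SD of all tested compounds, set per screening campaign, cut at about 20% in these data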;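 further: 0% = DMSO wells and 100% = biotin wells as full block of FRET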
Target sequence (Q9Y5X4 whole entry, looked up): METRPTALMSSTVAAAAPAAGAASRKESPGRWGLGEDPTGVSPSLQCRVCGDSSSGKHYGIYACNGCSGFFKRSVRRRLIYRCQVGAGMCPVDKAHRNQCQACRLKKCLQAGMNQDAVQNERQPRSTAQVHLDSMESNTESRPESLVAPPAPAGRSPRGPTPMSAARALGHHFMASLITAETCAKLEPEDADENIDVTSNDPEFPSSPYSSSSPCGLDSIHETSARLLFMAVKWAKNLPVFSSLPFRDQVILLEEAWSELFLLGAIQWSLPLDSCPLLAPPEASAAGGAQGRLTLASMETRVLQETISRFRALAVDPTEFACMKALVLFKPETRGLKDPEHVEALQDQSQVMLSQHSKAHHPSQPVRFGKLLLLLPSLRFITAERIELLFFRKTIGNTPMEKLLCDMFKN
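Material: NR2E3–RetCOR corepressor complex / Incubation: Compound–protein incubation for 5 h at 4 °C / Dosing: compound at 4.8 µM, single dose / Detection: time-resolved FRET / Benchmarks: high control biotin, low control 0.6% DMSO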
EBV LMP1 NFkB: EBV LMP1-driven NF-kappaB luciferase reporter inhibitors, primary screen, cell-based, luminescence, single point; inhibition, % at 12.5 µM; LMP1-induced NF-kappaB luciferase reporter cells; 350,000 compounds, 0.69% hits; AID 504558, 2011; in the data active means inhibition above about 41%; inconclusive means no clear call, values can overlap the other calls;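 further: 0% = neutral control wells and 100% = reference inhibitor control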
HIF act: HIF pathway transcriptional activators, primary screen, cell-based, U2OS HRE-luciferase, luminescence; U2OS HRE-luciferase reporter; normalized: DMSO 0%, desferrioxamine 100%; activation, % at 7.5 µM (by protocol); 300,000 compounds, 0.32% hits;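 active means mean activation of at least 10% of the iron chelator positive control signal, with at least half of replicates also reaching 10%; inconclusive means mean and replicate majority disagree about reaching 10%; inactive means mean and most replicates under 10%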
TROY signal inh: inhibitors of TROY-driven NF-kB signaling, primary screen, Q293 LMP1-TROYcd cells, NF-kB luciferase, uHTS; inhibition, % at 10 µM; 360,000 compounds, 0.98% hits; Q293 LMP1-TROYcd NF-kB luciferase reporter, 4 h;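 active means compounds whose plate-normalised and pattern-corrected inhibition of the luciferase reporter signal at the single screening dose is 50% or more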
NR2E3 ag-2: NR2E3 agonists in two-hybrid cells, primary screen, cell-based, luminescence, CHO-S, Gal4-NCOR/VP16-NR2E3; Photoreceptor-specific nuclear receptor (Homo sapiens), Q9Y5X4; luciferase; inhibition of corepressor binding, % at 3.98 µM; 360,000 compounds, 0.35% hits;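 active means inhibition above the mean of all tested compounds plus 3 SD, cut at about 70% in these data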;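 further: 0% = DMSO with NR2E3 transfected cells and 100% = cells lacking NR2E3 construct; higher means lower luciferase signal from less NR2E3 corepressor binding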
NR2E3 ag confirm: NR2E3 agonist confirmation in cells, cell-based, luminescence, CHO-S two-hybrid; 2,300 compounds, 51% hits; inhibition, % at 3.98 µM; AID 624378, 2012; shares compounds with NR2E3 ag-2; CHO-S mammalian two-hybrid NR2E3-NCOR, luciferase luminescence;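 active means average inhibition above a cutoff equal to the mean inhibition of all tested compounds plus one SD, cut at about 70% in these data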;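 further: 0% = DMSO in NR2E3 cells and 100% = DMSO in cells lacking NR2E3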
GAL4-VP16 luc: GAL4-VP16 reporter modulators, confirmation, counter-screen for NR2E3 agonist project, cell-based, luminescence, CHO-S, high throughput; 2,300 compounds, 29% hits; inhibition, % at 3.98 µM; CHO-S GAL4-VP16 luciferase reporter; shares compounds with NR2E3 ag-2; AID 624379, 2012;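 active means mean inhibition above a cutoff equal to the average over all tested compounds plus one standard deviation, cut at about 70% in these data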;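 further: luciferase from a UAS reporter driven by GAL4-VP16 transactivation; 0% = DMSO with VP16-transfected cells and 100% = DMSO with cells lacking VP16; higher means less reporter light so more repression of VP16 activity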
* = called active by the depositor; ? = inconclusive; nt = no result shown. Most compounds without a hit are left out; they make up all but 2% or so of the library.

SMILES	NR2E3 ag-1	EBV LMP1 NFkB	HIF act	TROY signal inh	NR2E3 ag-2	NR2E3 ag confirm	GAL4-VP16 luc
CN1CCc2c(sc(NC(=O)c3ccc([N+](=O)[O-])o3)c2C(N)=O)C1	-5	-3	-2	65*	57	49	40
Nc1nc(-c2cccnc2)nn1C(=O)Cc1ccccc1	1	-3	2	18	-3	nt	nt
O=C1N(c2ccccc2)C[C@@H]2C[C@@H](c3cc4ccccc4o3)N3CCC[C@@]123	nt	90*	3	48	78*	99*	85*
c1ccc(CCNc2nc(-c3ccccn3)nc3ccccc23)cc1	0	46*	4	7	103*	100*	85*
Cc1nn(C)c(C(=O)NCc2ccc(Cl)cc2)c1Cl	-4	22	0	27	61	89*	75*
Nc1cc(S(=O)(=O)Nc2cc(Cl)ccc2Cl)ccc1N1CCOCC1	-3	-6	-1	19	53	38	47
Nc1ccc2ccc(O)cc2c1	nt	-1	nt	30	-41	nt	nt
C=CCOc1ccc(C2NC(=O)c3ccccc3O2)cc1OC (stereo not drawn)	nt	5	nt	-12	10	nt	nt
Cc1cc(NC(=O)CSc2nc3c(sc4ccccc43)c(=O)n2CCc2ccccc2)n[nH]1	1	-18	-1	-32	6	nt	nt
COc1ccc(S(=O)(=O)N2CCC[C@H]2C(=O)N2CCC[C@H]2C(=O)NCc2ccc(F)cc2F)cc1C	nt	nt	nt	20	-19	nt	nt
Cc1nn(C)c(C)c1CN(C)S(=O)(=O)c1ccc2ccccc2c1	1	11	nt	31	85*	96*	86*
Cn1nc(C(F)(F)F)c(/C=N/OC(=O)c2ccccc2)c1SCc1ccccc1Cl	-5	7	-1	24	65	71*	70
COc1ccccc1NC(=S)NNC(=O)c1ccc(Cl)cc1Cl	3	-12	4	-73	53	-131	-115
COc1ccc(CCNC(=O)C(=O)NCC2OCCN2S(=O)(=O)c2cc(F)ccc2F)cc1OC (stereo not drawn)	0	4	0	6	-23	nt	nt
CC(=O)c1ccc(NC(=O)Nc2ccc(Cl)cc2)cc1	5	-29	2	-17	-147	nt	nt
O=C(Nc1cccc(C(F)(F)F)c1)N1CCC(c2nc(-c3ccc(F)cc3)no2)CC1	3	26	-1	36	49	56	51
O=C(c1cc(COc2c(F)cccc2F)on1)N1CCC(c2ccncc2)CC1	2	-11	0	7	62	83*	73*
Cc1cc(CNC(=O)c2cccc([N+](=O)[O-])c2C)c2ccccc2n1	3	11	-1	49	49	72*	59
CCN(CC)S(=O)(=O)c1ccc(N2CCN(C)CC2)c(NC(=O)COc2ccc(F)cc2Cl)c1	-2	4	0	-28	3	nt	nt
CCC(=O)N1CCc2cc(S(=O)(=O)CCC(=O)N3CCN(c4ccc(Cl)cc4)CC3)ccc21	0	8	0	38	60	70	44
O=C(O)C1CCCCC1C(=O)Nc1ccc2c(c1)OCCO2 (stereo not drawn)	4	-3	1	69*	63	6	-15
N#C/C(=N\Nc1ccc(F)cc1)C(=O)C1CC1	2	nt	0	-1	-15	nt	nt
Cc1ccccc1C(=O)N1CCC2CC1c1cc(-c3ccc(F)cc3)ccc12 (stereo not drawn)	nt	4	nt	37	0	nt	nt
O=C(NCCc1ccc(C(F)(F)F)cc1)C1CCC(=O)N(C2CC2)C1 (stereo not drawn)	1	-4	-1	6	-26	nt	nt
COc1ccc(C2CC(=O)C(C=NCCO)=C(O)C2)cc1 (stereo not drawn)	7	0	4	-1	0	nt	nt
SMILES	NR2E3 ag-1	EBV LMP1 NFkB	HIF act	TROY signal inh	NR2E3 ag-2	NR2E3 ag confirm	GAL4-VP16 luc
CCOc1ccc(C2C(C(=O)c3ccco3)=C(O)C(=O)N2CCCn2ccnc2)cc1 (stereo not drawn)	nt	6	0	-43	-25	nt	nt
Cc1sc2ncnc(NCc3ccccc3)c2c1C	2	8	0	45	67	89*	71*
CC(C)c1ccc(-c2nc3ccccc3s2)cc1	3	70*	-4	96*	88*	71*	58
CCN(CC(=O)Nc1c(F)cccc1F)C(=O)c1ccc(N2CCCCC2)c([N+](=O)[O-])c1	-2	14	0	4	57	34	39
CCN(CC)CCNC(=O)C(=O)Nc1cc2c3c(c1)CCC(=O)N3CCC2	0	-12	1	-7	75*	-9	-14
CCOC(=O)C1CCN(C(=O)CCCn2nc(CC)n3c(cc4occc43)c2=O)CC1	-2	-12	0	-11	-17	nt	nt
O=c1cc(C(F)(F)F)[nH]c2ccc(OC(F)(F)F)cc12	1	nt	1	48	79*	100*	73*
O=C(Cn1cnc2c(NC(=O)OCc3ccccc3)ncnc21)NCCN1CCOCC1	-3	5	nt	-12	-13	nt	nt
N#C/C(=C\c1ccccc1C(=O)O)c1nc2ccccc2[nH]1	-4	0	-1	3	-67	nt	nt
Cc1nc(NCCc2ccccc2)c2oc3ccccc3c2n1	1	-3	0	30	72*	91*	76*
Cc1ccc(C(=O)Sc2cccccc2=O)cc1	-3	-19	6	-32	101*	-22	-82
Cc1cccc(CCNS(=O)(=O)c2ccc3c(c2)NC(=O)C(C)S3)c1 (stereo not drawn)	3	4	0	8	52	33	49
Cc1ccc(C(C#N)c2ccc(C(=O)c3ccc(F)cc3)cc2)cc1 (stereo not drawn)	3	15	0	26	49	59	45
COc1cccc(CNc2nc(NCC3CC3)nc3ccsc23)c1	nt	nt	nt	23	84*	41	41
CCN(CC)S(=O)(=O)c1cccc(NC(=O)COC(=O)c2[nH]c(C)c(C(C)=O)c2C)c1	nt	-6	nt	50	42	nt	nt
Cc1nc2ccccc2cc1OCc1ccccc1	-1	-4	1	-5	73*	70*	66
Cc1ccc(C)c(S(=O)(=O)Nc2cc3c4c(c2)CCC(=O)N4CCC3)c1	0	-9	1	-5	57	28	-21
Cc1ccc(CNC(=O)c2nnc(Cc3ccc(Cl)cc3)o2)cc1	2	-1	0	8	-8	nt	nt
Cc1cc(C)nc(SC2=CS(=O)(=O)c3ccccc32)n1	-1	-16	6	15	24	nt	nt
CCCCC[C@@H]1C=C(C(=O)O)[C@H](c2ccc(Cl)c(Cl)c2)N1S(=O)(=O)c1ccc(C)cc1	nt	-1	nt	33	81*	71*	24

Bioassay records: PubChem BioAssay, several laboratories
